Assay results published in ChEMBL document CHEMBL1136089, “Synthesis and in vitro activity of new methylenepiperidinyl and methylenepyrrolidinyl oxazolidinone antibacterial agents” (Bioorg Med Chem Lett, 2003).
≈ marks a conversion by molar mass, not a printed value.

Experiments:
[1] = tested on: Staphylococcus aureus; test: In vitro antibacterial activity against Staphylococcus aureus; format: functional
[2] = tested on: Streptococcus pyogenes; test: In vitro antibacterial activity against Streptococcus pyogenes ATTCC8668
[3] = tested on: Streptococcus pyogenes; test: In vitro antibacterial activity against Streptococcus pyogenes C6003
[4] = tested on: Staphylococcus aureus; test: In vitro antibacterial activity against methicillin-resistant Staphylococcus aureus (MRSA); format: functional
[5] = tested on: Enterococcus faecalis; test: In vitro antibacterial activity against Enterococcus faecalis C6291 (E. f. 1); format: functional
Summary of the method: (§1)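 MIC by agar dilution on Mueller–Hinton agar, inoculum 10⁴ CFU/spot. Reported in μg/mL.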

[6] = tested on: Enterococcus faecalis; test: In vitro antibacterial activity against Enterococcus faecalis C6301 (E. f. 1); format: functional; summary of the method: as §1
[7] = tested on: Staphylococcus aureus; test: In vitro antibacterial against methicillin-susceptible Staphylococcus aureus (MSSA); format: functional
[8] = tested on: Staphylococcus epidermidis; test: In vitro antibacterial activity against Staphylococcus epidermis C2235; format: functional; summary of the method: as §1
[9] = tested on: Enterococcus faecium; test: In vitro antibacterial activity against vancomycin-resistant Enterococcus faecium C6487
[10] = tested on: Staphylococcus aureus; test: In vitro antibacterial activity against ciprofloxacin-resistant Staphylococcus aureus (CRSA); format: functional
[11] = tested on: Staphylococcus epidermidis; test: In vitro antibacterial activity against Staphylococcus epidermis ATCC 1228; format: functional; summary of the method: as §1
[12] = Area under curve was determined in male rat; format: ADME, organism-based; settings: in vivo
Summary of the method: (§2)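 Single oral dose of 15 mg/Kg to rats, with compound dissolved in 50% PEG solution.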

[13] = Half-life in male rat; format: ADME, organism-based; settings: in vivo; summary of the method: as §2
[14] = Tmax in male rat; format: ADME, organism-based; settings: in vivo; summary of the method: as §2
[15] = Cmax in male rat; format: ADME, organism-based; settings: in vivo; summary of the method: as §2

Row | Compound | MIC [1] | MIC [2] | MIC [3] | MIC [4] | MIC [5] | MIC [6] | MIC [7] | MIC [8] | MIC [9] | MIC [10] | MIC [11] | AUC [12] | half-life [13] | Tmax [14] | Cmax [15]
1 | CO/N=C(\C)C=C1CCN(c2ccc(N3C[C@H](CNC(C)=O)OC3=O)cc2F)CC1 | 16 µg/mL (≈ 38.2 µM) | 2 µg/mL (≈ 4.78 µM) | 8 µg/mL (≈ 19.1 µM) | 8 µg/mL (≈ 19.1 µM) | 8 µg/mL (≈ 19.1 µM) | 8 µg/mL (≈ 19.1 µM) | 16 µg/mL (≈ 38.2 µM) | 8 µg/mL (≈ 19.1 µM) | 4 µg/mL (≈ 9.56 µM) | 16 µg/mL (≈ 38.2 µM) | 8 µg/mL (≈ 19.1 µM) | – | – | – | –
2 | CC(=O)C=C1CCN(c2ccc(N3C[C@H](CNC(C)=O)OC3=O)cc2F)CC1 | 8 µg/mL (≈ 20.5 µM) | 0.25 µg/mL (≈ 0.642 µM) | 16 µg/mL (≈ 41.1 µM) | 16 µg/mL (≈ 41.1 µM) | 16 µg/mL (≈ 41.1 µM) | 8 µg/mL (≈ 20.5 µM) | 16 µg/mL (≈ 41.1 µM) | 8 µg/mL (≈ 20.5 µM) | 8 µg/mL (≈ 20.5 µM) | 16 µg/mL (≈ 41.1 µM) | 1 µg/mL (≈ 2.57 µM) | – | – | – | –
3 | CC(=O)NC[C@H]1CN(c2ccc(N3CCC(=C(C#N)C#N)CC3)c(F)c2)C(=O)O1 | 2 µg/mL (≈ 5.03 µM) | 1 µg/mL (≈ 2.52 µM) | 4 µg/mL (≈ 10.1 µM) | 2 µg/mL (≈ 5.03 µM) | 4 µg/mL (≈ 10.1 µM) | 2 µg/mL (≈ 5.03 µM) | 4 µg/mL (≈ 10.1 µM) | 2 µg/mL (≈ 5.03 µM) | 4 µg/mL (≈ 10.1 µM) | 4 µg/mL (≈ 10.1 µM) | 1 µg/mL (≈ 2.52 µM) | – | – | – | –
4 | CO/N=C/C=C1CCN(c2ccc(N3C[C@H](CNC(C)=O)OC3=O)cc2F)CC1 | 8 µg/mL (≈ 19.8 µM) | 1 µg/mL (≈ 2.47 µM) | 2 µg/mL (≈ 4.95 µM) | 4 µg/mL (≈ 9.89 µM) | 4 µg/mL (≈ 9.89 µM) | 4 µg/mL (≈ 9.89 µM) | 8 µg/mL (≈ 19.8 µM) | 2 µg/mL (≈ 4.95 µM) | 4 µg/mL (≈ 9.89 µM) | 4 µg/mL (≈ 9.89 µM) | 1 µg/mL (≈ 2.47 µM) | – | – | – | –
5 | CC(=O)NC[C@H]1CN(c2ccc(N3CCC(=CC(C)O)CC3)c(F)c2)C(=O)O1 (stereo partly specified) | 8 µg/mL (≈ 20.4 µM) | 2 µg/mL (≈ 5.11 µM) | 8 µg/mL (≈ 20.4 µM) | 4 µg/mL (≈ 10.2 µM) | 8 µg/mL (≈ 20.4 µM) | 4 µg/mL (≈ 10.2 µM) | 16 µg/mL (≈ 40.9 µM) | 4 µg/mL (≈ 10.2 µM) | 4 µg/mL (≈ 10.2 µM) | 8 µg/mL (≈ 20.4 µM) | 2 µg/mL (≈ 5.11 µM) | – | – | – | –
6 | CC(=O)NC[C@H]1CN(c2ccc(N3CCC(=C/C=N/O)CC3)c(F)c2)C(=O)O1 | 8 µg/mL (≈ 20.5 µM) | 2 µg/mL (≈ 5.12 µM) | 4 µg/mL (≈ 10.2 µM) | 4 µg/mL (≈ 10.2 µM) | 4 µg/mL (≈ 10.2 µM) | 4 µg/mL (≈ 10.2 µM) | 8 µg/mL (≈ 20.5 µM) | 4 µg/mL (≈ 10.2 µM) | 4 µg/mL (≈ 10.2 µM) | 8 µg/mL (≈ 20.5 µM) | 1 µg/mL (≈ 2.56 µM) | – | – | – | –
7 | CC(=O)NC[C@H]1CN(c2ccc(N3CCC(=CC#N)CC3)c(F)c2)C(=O)O1 | 2 µg/mL (≈ 5.37 µM) | 0.5 µg/mL (≈ 1.34 µM) | 2 µg/mL (≈ 5.37 µM) | 1 µg/mL (≈ 2.69 µM) | 2 µg/mL (≈ 5.37 µM) | 2 µg/mL (≈ 5.37 µM) | 4 µg/mL (≈ 10.7 µM) | 1 µg/mL (≈ 2.69 µM) | 4 µg/mL (≈ 10.7 µM) | 2 µg/mL (≈ 5.37 µM) | 0.5 µg/mL (≈ 1.34 µM) | 6810 ng·h/mL | 488 min | 30 min | 1320 ng/mL
8 | CC(=O)NC[C@H]1CN(c2ccc(N3CCC(=CC=O)CC3)c(F)c2)C(=O)O1 | 8 µg/mL (≈ 21.3 µM) | 2 µg/mL (≈ 5.33 µM) | 8 µg/mL (≈ 21.3 µM) | 4 µg/mL (≈ 10.7 µM) | 8 µg/mL (≈ 21.3 µM) | 4 µg/mL (≈ 10.7 µM) | 8 µg/mL (≈ 21.3 µM) | 2 µg/mL (≈ 5.33 µM) | 8 µg/mL (≈ 21.3 µM) | 4 µg/mL (≈ 10.7 µM) | 1 µg/mL (≈ 2.66 µM) | – | – | – | –
9 | CCOC(=O)C(C#N)=C1CCN(c2ccc(N3C[C@H](CNC(C)=O)OC3=O)cc2F)CC1 | 4 µg/mL (≈ 9 µM) | 1 µg/mL (≈ 2.25 µM) | 4 µg/mL (≈ 9 µM) | 4 µg/mL (≈ 9 µM) | 4 µg/mL (≈ 9 µM) | 2 µg/mL (≈ 4.5 µM) | 4 µg/mL (≈ 9 µM) | 2 µg/mL (≈ 4.5 µM) | 2 µg/mL (≈ 4.5 µM) | 4 µg/mL (≈ 9 µM) | 1 µg/mL (≈ 2.25 µM) | – | – | – | –
10 | CC(=O)NC[C@H]1CN(c2ccc(N3CCC(=C/C(C)=N/O)CC3)c(F)c2)C(=O)O1 | 8 µg/mL (≈ 19.8 µM) | 1 µg/mL (≈ 2.47 µM) | 4 µg/mL (≈ 9.89 µM) | 4 µg/mL (≈ 9.89 µM) | 4 µg/mL (≈ 9.89 µM) | 4 µg/mL (≈ 9.89 µM) | 8 µg/mL (≈ 19.8 µM) | 4 µg/mL (≈ 9.89 µM) | 4 µg/mL (≈ 9.89 µM) | 8 µg/mL (≈ 19.8 µM) | 1 µg/mL (≈ 2.47 µM) | – | – | – | –
11 | CC(=O)NC[C@H]1CN(c2ccc(N3CCC(=C(C#N)C#N)C3)c(F)c2)C(=O)O1 | 8 µg/mL (≈ 20.9 µM) | – | – | – | – | 16 µg/mL (≈ 41.7 µM) | – | 4 µg/mL (≈ 10.4 µM) | 16 µg/mL (≈ 41.7 µM) | 8 µg/mL (≈ 20.9 µM) | 4 µg/mL (≈ 10.4 µM) | – | – | – | –
12 | CCOC(=O)/C(C#N)=C1/CCN(c2ccc(N3C[C@H](CNC(C)=O)OC3=O)cc2F)C1 | 16 µg/mL (≈ 37.2 µM) | – | – | – | – | 32 µg/mL (≈ 74.3 µM) | – | 8 µg/mL (≈ 18.6 µM) | 16 µg/mL (≈ 37.2 µM) | 16 µg/mL (≈ 37.2 µM) | 8 µg/mL (≈ 18.6 µM) | – | – | – | –
